The text below walks through data of article PMC3530929 (Journal of medicinal chemistry, 2012).

“Also recorded” adds a separate entry of the source.

The target of series [1] is T1, chymotrypsin-like (CT-L) activity of the 20S proteasome (Oryctolagus cuniculus, UniProt G1T4Q9).
T1 sequence (G1T4Q9 60-263): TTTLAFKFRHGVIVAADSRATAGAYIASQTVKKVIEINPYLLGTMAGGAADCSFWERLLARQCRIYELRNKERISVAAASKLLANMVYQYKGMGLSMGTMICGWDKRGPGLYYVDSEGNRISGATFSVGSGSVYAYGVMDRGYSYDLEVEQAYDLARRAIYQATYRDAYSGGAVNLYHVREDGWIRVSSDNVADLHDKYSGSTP
Briefly: In vitro CT-L proteasome inhibition, fluorogenic assay. The note with it: for IC50: CT-L inhibitory activity IC50, in vitro. It counts as biochemical, rabbit.

A short description of series [2]: Stability at room temperature. The series is classed as physicochemical. Conditions: for stability at room temperature: 1H NMR in deuterated DMSO up to 3 weeks, HPLC and LCMS in tris buffer.
Series [3] in a line: Stability in biological media by HPLC. It counts as physicochemical. Conditions: DMEM and RPMI-1640 without serum, 10 μM, 1% DMSO, 37 °C, 1, 3, 5, 7 days. Put shortly:
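A 1 mM DMSO stock from fresh powder was diluted into serum-free DMEM or RPMI (10 μM final, 1% DMSO), with 5 replicates per medium, and kept at 37 °C. Vials were removed on days 1, 3, 5 and 7, chilled to 0 °C on ice and analysed at once by HPLC. Conditions: C18, 5 μm, 4.6×150 mm, isocratic 35% or 50% CH3CN/water with 0.1% TFA depending on compound, 1 ml/min, 30 min. Peak area was plotted against day.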

Series [4] deals with T2, trypsin-like (T-L) activity of the proteasome (Oryctolagus cuniculus, UniProt G1SWK8).
T2 sequence (G1SWK8 1-271): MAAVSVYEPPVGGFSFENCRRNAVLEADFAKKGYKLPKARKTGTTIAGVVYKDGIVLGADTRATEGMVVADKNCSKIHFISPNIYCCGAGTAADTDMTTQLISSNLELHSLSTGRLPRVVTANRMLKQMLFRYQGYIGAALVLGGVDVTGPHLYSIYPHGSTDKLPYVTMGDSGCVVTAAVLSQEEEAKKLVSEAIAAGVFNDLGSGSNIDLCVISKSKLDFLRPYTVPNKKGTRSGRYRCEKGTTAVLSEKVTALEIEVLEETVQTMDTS
Description: In vitro T-L proteasome inhibition, fluorogenic assay. The series is classed as biochemical, rabbit. Conditions: read-out: T-L inhibition at 10 μM (cells printed ND).

For series [5], the system named is rabbit 20S proteasome CT-L activity. Description: Dialysis using purified rabbit 20S proteasome. The series is classed as biochemical. The note with it: for mode of CT-L proteasome inhibition (reversible or irreversible): concluded from dialysis; for recovery of CT-L activity during dialysis: dialysis up to 18 h at 4 °C. The essentials: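 Test compound at 10 μM, or 0.1% DMSO vehicle, was added to rabbit 20S proteasome (1.5 nM final) in 50 mM Tris-HCl pH 7.6 and held 30 min at room temperature. The mixture was dialysed (3,500 MWCO) against assay buffer at 4 °C and sampled at 0, 0.5, 1, 4, 8 and 18 h. CT-L activity was assayed per the earlier method and normalised to the DMSO control.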

The subject of series [6] is ubiquitinated cellular proteins in MDA-MB-468 cells. Description: Ubiquitination by Western blot analysis. It counts as cell-based, human. The note with it: MDA-MB-468, 11 hours, various concentrations.

Consider `O=S(=O)(Nc1cc(Sc2ncn[nH]2)c(O)c2ccccc12)c1ccc(Oc2ccccc2)cc1` [Compound 29, N-(3-(1H-1,2,4-triazol-3-ylthio)-4-hydroxynaphthalen-1-yl)-4-phenoxybenzenesulfonamide], for which the “fold improved CT-L inhibitory activity” value in series [1] (compared with compound 1) is reported as “up to 20 fold”. Besides, the “selectivity for CT-L over T-L activity” value in series [1] (in vitro) was 28 fold.
On to `O=S(=O)(Nc1cc(Sc2nnc[nH]2)c(O)c2ccccc12)c1ccc(-c2ccccc2)cc1` [Compound 25], for which the “stability at room temperature” value in series [2] is “stable at room temperature for up to two weeks”.
In the case of `O=S(=O)(Nc1cc(Sc2nnn[nH]2)c(O)c2ccccc12)c1ccc(Cl)c(Cl)c1` [Compound 36, N-(3-(1H-tetrazol-5-ylthio)-4-hydroxynaphthalen-1-yl)-3,4-dichlorobenzenesulfonamide], in series [1] (in vitro), the “selectivity CT-L versus T-L (in words)” value is “equipotent against CT-L and T-L activities”.
On to `O=C(O)CSc1ccc(NS(=O)(=O)c2cccs2)c2ccccc12` [Compound 23, 2-(4-(Thiophene-2-sulfonamido)naphthalen-1-ylthio)acetic acid], for which the IC50 in series [1] was above 100000 nM.
As to `O=S(=O)(Nc1cc(Sc2nnn[nH]2)c(O)c2ccccc12)c1ccc(Oc2ccccc2)cc1` [Compound 15k, N-(3-(1H-tetrazol-5-ylthio)-4-hydroxynaphthalen-1-yl)-4-phenoxybenzenesulfonamide], in series [1] (compared with compound 1), the “fold improved CT-L inhibitory activity” value is on record as “up to 20 fold”. The “stability in biological media (HPLC peak area)” value (from here on “stability in biological media”) in series [3] is “stable up to 7 days at 37 °C”.
For the molecule `O=S(=O)(Nc1cc(Sc2nnn[nH]2)c(O)c2ccccc12)c1ccc(-c2ccc(F)cc2)cc1` [Compound 15j, N-(3-(1H-tetrazol-5-ylthio)-4-hydroxynaphthalen-1-yl)-4′-fluorobiphenyl-4-sulfonamide], the concentration for half-maximal inhibition (IC50) in series [1] is around 200 nM. The “fold improved CT-L inhibitory activity” value in series [1] (compared with compound 1) is on record as “up to 20 fold”.
As to `O=C(O)CSc1cc(NS(=O)(=O)c2cccs2)c2ccccc2c1O` [Compound 1, 2-(1-Hydroxy-4-(thiophene-2-sulfonamido)naphthalen-2-ylthio)acetic acid], in series [4], the inhibition at 10 µM was below 70%. Also, in series [5], the “mode of CT-L proteasome inhibition (reversible or irreversible)” value was “irreversibly; also recorded: irreversible” and the “recovery of CT-L activity during dialysis” value was “did not show any recovery”. The “stability in biological media” value in series [3] was “stable up to 7 days at 37 °C”. Moreover, the “stability at room temperature” value in series [2] was “stable at room temperature for up to two weeks”. Moreover, the “impurities (oxidized material) after 2 weeks” value in series [2] (room temperature, after 2 weeks) is listed as 3–5%.
For the molecule `O=S(=O)(Nc1cc(Sc2ncn[nH]2)c(O)c2ccccc12)c1ccc(-c2ccc(F)cc2)cc1` [Compound 27, N-(3-(1H-1,2,4-triazol-3-ylthio)-4-hydroxynaphthalen-1-yl)-4′-fluorobiphenyl-4-sulfonamide], the “fold improved CT-L inhibitory activity” value in series [1] (compared with compound 1) is on record as “up to 20 fold”.
As to `O=C(O)CCSc1cc(NS(=O)(=O)c2cccs2)c2ccccc2c1O` [Compound 11d, 3-(1-Hydroxy-4-(thiophene-2-sulfonamido)naphthalen-2-ylthio)propanoic acid], the “fold decreased potency (CT-L)” value in series [1] (extended side chain, compared with compound 1) is 2 fold.
Regarding `O=S(=O)(Nc1cc(Sc2nnn[nH]2)c(O)c2ccccc12)c1ccc(-c2ccccc2)cc1` [Compound 15e, N-(3-(1H-tetrazol-5-ylthio)-4-hydroxynaphthalen-1-yl)biphenyl-4-sulfonamide], the IC50 in series [1] was around 200 nM. Further, the “fold improved CT-L inhibitory activity” value in series [1] (compared with compound 1) is “up to 20 fold”.
Consider `O=S(=O)(Nc1cc(Sc2nnn[nH]2)c(O)c2ccccc12)c1ccc(-c2ccc(C(F)(F)F)cc2)cc1` [Compound 39, N-(3-(1H-tetrazol-5-ylthio)-4-hydroxynaphthalen-1-yl)-4′-(trifluoromethyl)biphenyl-4-sulfonamide], for which the “ubiquitination / accumulation of ubiquitinated cellular proteins” value in series [6] was “concentration-dependent increase in ubiquitination; also recorded: induced the accumulation of ubiquitinated cellular proteins”. In series [5], the “mode of CT-L proteasome inhibition (reversible or irreversible)” value is “irreversibly; also recorded: irreversible” and the “recovery of CT-L activity during dialysis” value was “did not show any recovery”. The “stability in biological media” value in series [3] was “stable up to 7 days at 37 °C”.
The molecule `O=S(=O)(Nc1cc(Sc2nnn[nH]2)c(O)c2ccccc12)c1ccc(-c2ccccc2)s1` [Compound 15f, N-(3-(1H-tetrazol-5-ylthio)-4-hydroxynaphthalen-1-yl)-5-phenylthiophene-2-sulfonamide] returned an IC50 in series [1] of around 200 nM. The “fold improved CT-L inhibitory activity” value in series [1] (compared with compound 1) is given as “up to 20 fold”. The “stability at room temperature” value in series [2] was “stable at room temperature for up to two weeks”.
`O=S(=O)(Nc1cc(Sc2nnn[nH]2)c(O)c2ccccc12)c1ccc(C2CCCCC2)cc1` [Compound 15h, N-(3-(1H-tetrazol-5-ylthio)-4-hydroxynaphthalen-1-yl)-4-cyclohexylbenzenesulfonamide]: the IC50 in series [1] is around 200 nM. Further, the “fold improved CT-L inhibitory activity” value in series [1] (compared with compound 1) is on record as “up to 20 fold”.
Turning to `O=S(=O)(Nc1cc(Sc2nnn[nH]2)c(O)c2ccccc12)c1ccc(Cl)cc1` [Compound 35, N-(3-(1H-tetrazol-5-ylthio)-4-hydroxynaphthalen-1-yl)-4-chlorobenzenesulfonamide], in series [1] (in vitro), the “selectivity CT-L versus T-L (in words)” value is “equipotent against CT-L and T-L activities”.
As for `O=S(=O)(Nc1cc(Sc2nnn[nH]2)c(O)c2ccccc12)c1cccs1` [Compound 15d, N-(3-(1H-tetrazol-5-ylthio)-4-hydroxynaphthalen-1-yl)thiophene-2-sulfonamide], the “selectivity CT-L versus T-L (in words)” value in series [1] (in vitro) is “more selective for T-L over CT-L”.

One may read the IC50 as the concentration that inhibits the measured activity by half. Low values mean inhibition by little substance, high ones a need for much substance. The inhibition is the relative decrease from the control value, in per cent.
